One may read the IC50 as the concentration needed to halve the response being measured.

Structures are written as SMILES. Square brackets hold non-standard residues; d marks the D form. Peptide text beside a SMILES is read from it. * marks the point of attachment. 3Abz = Nc1cccc(C(=O)O)c1; Boc = CC(C)(C)OC(=O)* Some results are limits rather than exact numbers.

Assay [1] has as its target Integrin alpha-V/beta-3 (Homo sapiens) (UniProt P05106+P06756). Nature of the assay: Inhibition of fibrinogen binding to immobilized vitronectin receptor. It counts as protein-complex assay. More on the design: reference not given here.
Assay [2] in a line: Inhibition of platelet aggregation in human-platelet rich plasma(h-PRP) induced by collagen. It is filed as functional. A digest of the protocol: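 Citrated human PRP with serial inhibitor dilutions; aggregation triggered by collagen at 2.5 μg/mL (final) and followed as rate of light transmission change in an aggregometer; plasma from at least four donors.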
Assay [3] in a line: Inhibition of platelet aggregation in human-platelet rich plasma(h-PRP) induced by adenosine 5'-diphosphate-(ADP). It is filed as functional. A digest of the protocol:
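Citrated human PRP with serial inhibitor dilutions; aggregation triggered by 10 μM ADP (final) and followed as rate of light transmission change in an aggregometer; plasma from at least four donors.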

The target in assay [4] is T1, Integrin alpha-IIb/beta-3 (Homo sapiens) (UniProt P05106+P08514). Nature of the assay: (§1) Inhibition of fibrinogen binding to immobilized fibrinogen receptor. Set-up: reference not given here. It is filed as protein-complex assay.
Assay [5] can be described thus: Inhibition of platelet aggregation in human-platelet rich plasma(h-PRP) induced by thrombin. It counts as functional. In outline:
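Citrated human PRP with serial inhibitor dilutions; aggregation triggered by thrombin at 0.2 unit/mL (final) and followed as rate of light transmission change in an aggregometer; plasma from at least four donors.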

The target in assay [6] is T1, Integrin alpha-IIb/beta-3 (Homo sapiens). Described as §1. It is filed as protein-complex assay.

On to `N=C(N)NCCC[C@H](N)C(=O)NCC(=O)N[C@@H](CC(=O)O)C(=O)N[C@@H](CO)C(=O)O`, for which the Ratio in assay [1] and in assay [4] was 1 in each case. Also, the half-maximal inhibitory concentration (IC50) is 142000 nM in assay [2], 88000 nM in assay [3] and 135000 nM in assay [5].
Consider `COc1ccc(CCNC(=O)[C@H](CC(=O)O)NC(=O)CCNC(=O)c2ccc(C(=N)N)cc2)cc1`, for which the Ratio in assay [1] is 8000; in assay [4], 0.002. The IC50 in assay [2] is 100 nM; in assay [3], 120 nM; in assay [5], 130 nM.
For the molecule `N=C(N)c1ccc(C(=O)NCCCCC(=O)N[C@@H](CC(=O)O)C(=O)N[C@@H](Cc2ccccc2)C(=O)O)cc1`, the Ratio in assay [1] is 280; in assay [4] it was 0.004. Moreover, the IC50 amounted to 400 nM in assay [2], 200 nM in assay [3] and 100 nM in assay [5].
`N=C(N)c1ccc(C(=O)NCCC(=O)N[C@@H](CC(=O)O)C(=O)N[C@@H](Cc2ccccc2)C(=O)O)cc1`: the values for the Ratio in assay [1] and in assay [4] were 4500 and 0.0003, respectively. The IC50 in assay [2] worked out at 60 nM; in assay [3] it was 60 nM; in assay [5] it was 70 nM.
In the case of `NC(N)=NCCC[C@H](N)C(=O)Nc1cccc(C(=O)NCCC(=O)O)c1`, the Ratio in assay [1] was determined as 900; in assay [4] it was 1.3. Also, the IC50 in assay [2] turned out to be 50000 nM; in assay [3], 51000 nM; in assay [5], 68000 nM.
For `C[C@H](NC(=O)c1ccc(C(=N)N)cn1)C(=O)N1CCC(OCC(=O)O)CC1`, the results for the Ratio in assay [1] and in assay [4] were greater than 30000 and 0.0001, respectively. Further, the IC50 is 30 nM in assay [2], 20 nM in assay [3] and 30 nM in assay [5].
For `CC(C)[C@H](NC(=O)[C@H](CC(=O)O)NC(=O)c1cccc(NC(=O)[C@H](CCCN=C(N)N)NC(=O)OC(C)(C)C)c1)C(=O)O` (Boc-R[3Abz]DV-OH), the figures for the Ratio in assay [1] and in assay [4] were 250 and 0.06, respectively. The values for the IC50 in assay [2], in assay [3] and in assay [5] were 7000 nM, 4900 nM and 4400 nM, respectively.
On to `N=C(N)c1ccc(C(=O)NCC(=O)N2CCC(OCC(=O)O)CC2)cc1`, for which the Ratio is greater than 8000 in assay [1] and 0.008 in assay [4]. Also, the results for the IC50 in assay [2], in assay [3] and in assay [5] were 100 nM, 110 nM and 90 nM, respectively.
For `C[C@@H](NC(=O)c1ccc(C(=N)N)cc1)C(=O)N1CCC(OCC(=O)O)CC1` the same measures were greater than 9000, 0.007, 1100 nM, 900 nM and 1100 nM.
As to `CC(C)[C@H](NC(=O)[C@H](CC(=O)O)NC(=O)CCCNC(=O)c1ccc(C(=N)N)cc1)C(=O)O`, the Ratio in assay [1] came out at 1700; in assay [4] it was 0.002. In addition, the IC50 in assay [2], in assay [3] and in assay [5] was 700 nM each time.
Take `N=C(N)c1ccc(CC(N)C(=O)Nc2cccc(C(=O)NCCC(=O)O)c2)cc1` (centres undefined): the Ratio in assay [1] is 2500; in assay [4], 10. Also, the IC50 in assay [2] turned out to be 153000 nM; in assay [3], 95000 nM; in assay [5] it was 95000 nM.
For `C[C@H](Cc1ccc(OCC(=O)O)cc1)NS(=O)(=O)c1ccc(C(=N)N)cc1`, the Ratio in assay [1] is greater than 30000; in assay [4], 10.5. Besides, the figures for the IC50 in assay [2], in assay [3] and in assay [5] were 102000 nM, 115000 nM and 103000 nM, respectively.
For `N=C(N)c1ccc(C(=O)NCCc2ccc(OCC(=O)O)cc2)cc1`, the Ratio amounted to 1300 in assay [1] and 0.028 in assay [4]. In addition, the IC50 in assay [2] stood at 300 nM; in assay [3] it was 800 nM; in assay [5] it was 400 nM.
Take `C[C@@]1(C(=O)N2CCC(OCC(=O)O)CC2)CCCN1C(=O)c1ccc(C(=N)N)cc1`: the Ratio worked out at 12000 in assay [1] and 0.37 in assay [4]. The IC50 in assay [2] amounted to 15000 nM; in assay [3] it was 13000 nM; in assay [5] it was 49000 nM.
Regarding `N=C(N)c1ccc(C(=O)NCC(=O)c2ccc(OCC(=O)O)cc2)cc1`, the figures for the Ratio in assay [1] and in assay [4] were 8400 and 0.004, respectively. Moreover, the IC50 was 130 nM in assay [2], 90 nM in assay [3] and 90 nM in assay [5].
With `N=C(N)c1ccc(C(=O)N[C@@H](CC(=O)O)C(=O)N2CCC(OCC(=O)O)CC2)cc1`, the results for the Ratio in assay [1] and in assay [4] were greater than 30000 and 0.02, respectively. Besides, the IC50 in assay [2] was 340 nM; in assay [3], 350 nM; in assay [5] it was 380 nM.
With `N=C(N)c1cccc(S(=O)(=O)NCCc2ccc(OCC(=O)O)cc2)c1`, the Ratio in assay [6] is 24. Further, the IC50 in assay [2], in assay [3] and in assay [5] was greater than 200000 nM in each case.
Take `CC(C)[C@H](NC(=O)[C@H](CC(=O)O)NC(=O)CNC(=O)COc1ccc(C(=N)N)cc1)C(=O)O`: the values for the Ratio in assay [1] and in assay [4] were 700 and 0.02, respectively. For the same molecule, the IC50 in assay [2] stood at 600 nM; in assay [3], 700 nM; in assay [5] it was 500 nM.
For `CC(C)[C@H](NC(=O)[C@H](CC(=O)O)NC(=O)CNC(=O)[C@@H](N)CCCNC(=N)N)C(=O)O` (H-RGDV-OH) the same measures were 0.6, 0.63, 151000 nM, 127000 nM and 98000 nM.
Regarding `C[C@H](NC(=O)c1ccc(C(=N)N)cc1)C(=O)N1CCC(OCC(=O)O)CC1` [RO-44-3888], the values for the Ratio in assay [1] and in assay [4] were greater than 27000 and 0.0007, respectively. The IC50 came out at 70 nM in assay [2], 50 nM in assay [3] and 50 nM in assay [5].
`COC(=O)COc1ccc(CCNC(=O)c2ccc(C(=N)N)cc2)cc1`: the Ratio came to 2300 in assay [1] and 0.45 in assay [4]. Moreover, the IC50 in assay [2] worked out at 300 nM; in assay [3], 900 nM; in assay [5], 500 nM.

The values are drawn from ChEMBL document CHEMBL1125366, “Low molecular weight, non-peptide fibrinogen receptor antagonists” (J Med Chem, 1992).
